Columns and labels:
[1] = target: Human immunodeficiency virus type 1 reverse transcriptase (Human immunodeficiency virus 1) (UniProt Q72547); assay: In vitro inhibitory activity against HIV-1 reverse transcriptase at 100 uM
In short: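 Recombinant HIV-1 RT (p51/p66 heterodimer, 90–95% pure, 0.0274 μM) with poly(rA) 10 μg/mL and (dT)10 primer 5 μg/mL; 8 μM α-35S-dTTP, 50 mM Tris-HCl pH 8.3, 10 mM MgCl2, 60 mM NaCl, 20 mM DTT, 0.05% NP-40. 37 °C, 15 min; TCA-precipitated label counted on filters. Percent inhibition at 100 μM, mean of at least two determinations.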

[2] = tested on: Human immunodeficiency virus 1; assay: Effective antiviral dose required to block the spread of HIV-1D34 infection in human peripheral blood mononuclear cells; assay type: functional; conditions: read-out: ED50 (the source's name)
In short: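 PBMC (1 × 10^6 cells) infected with HIV-1 D34 inoculum containing 1 ng p24, cultured at 37 °C in 5% CO2. Replication read as supernatant p24 at day 4. ED50 = 50% effective antiviral dose, estimated in some cases.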

[3] = Tested for the drug concentration required to decrease […] infected human peripheral blood mononuclear cell viability compared to uninfected controls; assay type: functional
In short: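 Uninfected and HIV-1 D34-infected PBMC at 37 °C, 5% CO2. Viability taken from mitogen-stimulated cell proliferation. CC50 is the concentration lowering viability relative to uninfected controls; mostly estimated.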

MT2 [4] = assay: Tested for the drug concentration required to decrease HIV-1IIIb infected MT-2 cell viability compared to uninfected controls; assay type: functional; conditions: Homo sapiens
In short: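 MT-2 cells with HIV-1 IIIb (MOI 0.001), 4-day culture. Viability by trypan blue exclusion. CC50 is the concentration lowering viability relative to uninfected controls; mostly estimated.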

MT2 [5] = assay: Effective antiviral dose required to block the spread of HIV-1 IIIb infection in MT-2 cells by monitoring the formation of syncytia; assay type: functional; conditions: Homo sapiens, read-out: ED50 (the source's name)
In short: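 MT-2 cells infected with HIV-1 IIIb at MOI 0.001, held at 37 °C in 5% CO2. Syncytium formation scored 4 days post-infection, at peak cytopathic effect. ED50 is the dose giving 50% reduction in syncytia; some values were estimated, and ">" means 50% was not reached at the top concentration.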

CCNc1cccc(N2CCN(C(=O)c3ccc4[nH]ccc4c3)CC2)n1
inhibition [1]: 0%

CCNc1cccnc1N1CCN(C(=O)c2nc3ccccc3o2)CC1
inhibition [1]: 0%

CC(C)(C)NC(=O)c1cccnc1N1CCN(C(=O)c2cc3ccccc3[nH]2)CC1
inhibition [1]: 50%

CCNc1cccnc1N1CCN(C(=O)c2ccc3[nH]ccc3c2)CC1
EC50 [2]: ~10 µM
CC50 [3]: > 100 µM
inhibition [1]: 45%

COc1c(C)cc(CN2CCN(c3ncccn3)CC2)cc1C
inhibition [1]: 0%

CCNc1cccnc1N1CCN(C(=O)c2cnccn2)CC1
inhibition [1]: 0%

CCNc1cccnc1N1CCN(C(=O)c2ccc[nH]2)CC1
EC50 [2]: > 1 µM
CC50 [3]: > 100 µM
inhibition [1]: 87%

CC(C)Nc1ccc(F)cc1N1CCN(C(=O)c2cc3ccccc3[nH]2)CC1
EC50 [2]: 0.1 µM
CC50 [3]: > 100 µM
inhibition [1]: 77%

COc1ccccc1N1CCN(C(=O)c2cc3ccccc3[nH]2)CC1
inhibition [1]: 33%

O=C(c1cc2ccccc2[nH]1)N1CCN(c2ncccc2NCC(F)(F)F)CC1
EC50 [2]: 1 µM
CC50 [3]: > 10 µM
inhibition [1]: 40%

N#Cc1ccccc1N1CCN(C(=O)c2cc3ccccc3[nH]2)CC1
inhibition [1]: 0%

CCNc1cccnc1N1CCN(C(=O)c2cnc3ccccc3c2)CC1
inhibition [1]: 14%

CCNc1cccnc1N1CCN(C(=O)c2cccc3[nH]ccc23)CC1
inhibition [1]: 28%

CC(=O)c1cccnc1N1CCN(C(=O)c2cc3ccccc3[nH]2)CC1
inhibition [1]: 30%

CCNc1cccnc1N1CCN(C(=O)c2cccc3cc[nH]c23)CC1
EC50 [2]: 1 µM
CC50 [3]: > 100 µM
inhibition [1]: 87%

O=C(c1cc2ccccc2[nH]1)N1CCN(c2ncccc2NCc2ccccc2)CC1
inhibition [1]: 14%

CCNc1cccnc1N1CCN(C(=O)c2cc3ccccc3s2)CC1
EC50 [2]: 10 µM
CC50 [3]: ~100 µM
inhibition [1]: 50%

COc1c(C)cc(CN2CCN(c3ccccn3)CC2)cc1C
EC50 [2]: > 10 µM
CC50 [3]: > 100 µM
inhibition [1]: 0%

CC(C)Nc1cnnc(N2CCN(C(=O)c3ccc4[nH]ccc4c3)CC2)c1
inhibition [1]: 39%

CCCNc1cccnc1N1CCN(C(=O)c2cc3ccccc3[nH]2)CC1
EC50 [2]: 0.1 µM
CC50 [3]: > 100 µM
inhibition [1]: 64%

CCOc1ccccc1N1CCN(Cc2cc(C)c(OC)c(C)c2)CC1
inhibition [1]: 0%

CCNc1cccnc1N1CCN(C(=O)c2ccco2)CC1
EC50 [2]: > 10 µM
CC50 [3]: > 100 µM
inhibition [1]: 39%

CNc1cccnc1N1CCN(C(=O)c2cc3ccccc3[nH]2)CC1
EC50 [2]: ~1 µM
CC50 [3]: > 10 µM
inhibition [1]: 85%

CCOc1ccccc1N1CCN(C(=O)c2cc(C)c(OC)c(C)c2)CC1
EC50 [2]: > 1 µM
CC50 [3]: < 10 µM
inhibition [1]: 0%

CCN(CC)c1cccnc1N1CCN(C(=O)c2cc3ccccc3[nH]2)CC1
EC50 [2]: 1 µM
CC50 [3]: > 10 µM
inhibition [1]: 69%

CCNc1cccnc1N1CCN(C(=O)c2ccc3ccccc3n2)CC1
inhibition [1]: 0%

CC(=O)Nc1cccnc1N1CCN(C(=O)c2cc3ccccc3[nH]2)CC1
EC50 [2]: > 10 µM
CC50 [3]: > 100 µM
inhibition [1]: 0%

CCN(C(C)=O)c1cccnc1N1CCN(C(=O)c2cc3ccccc3[nH]2)CC1
inhibition [1]: 8%

Cc1cn([C@H]2C[C@H](N=[N+]=[N-])[C@@H](CO)O2)c(=O)[nH]c1=O [ZIDOVUDINE]
EC50 [2]: 0.001 µM
CC50 (MT2 [4]): 123 µM
EC50 (MT2 [5]): 0.07 µM
CC50 [3]: 10 µM

CCOc1ccccc1N1CCN(C(=O)c2cc3ccccc3[nH]2)CC1
EC50 [2]: > 1 µM
CC50 [3]: < 10 µM
inhibition [1]: 76%

N#Cc1cccnc1N1CCN(C(=O)c2cc3ccccc3[nH]2)CC1
inhibition [1]: 5%

CCNc1cccnc1N1CCN(Cc2cc3ccccc3[nH]2)CC1
EC50 [2]: 1 µM
inhibition [1]: 64%

CCNc1cccnc1N1CCN(C(=O)c2cc3c(C)c(OC)c(C)c(C)c3[nH]2)CC1
EC50 [2]: > 10 µM
CC50 [3]: > 10 µM
inhibition [1]: 63%

CCNc1ccccc1N1CCN(C(=O)c2cc3ccccc3[nH]2)CC1
EC50 [2]: 1 µM
CC50 [3]: > 100 µM
inhibition [1]: 78%

Reference: ChEMBL document CHEMBL1127691, “Discovery, synthesis, and bioactivity of bis(heteroaryl)piperazines. 1. A novel class of non-nucleoside HIV-1 reverse transcriptase inhibitors” (J Med Chem, 1994)
